Columns and labels:
[1] = test system: alpha subunit of type IIA sodium channels; test: Fast peptide block of LqTx-modified sodium channels, whole-cell patch clamp; type: cell-based, rat; details: 100 nM LqTx; for fast block of LqTx-modified sodium channels (in words) / fraction of extrapolated peak sodium current unblocked at steady state: 1 mM peptide intracellular, 0 mV; for k u(0 mV), unblocking rate / k b(0 mV), blocking rate: 1 mM peptide, SEM; for k u(0 mV), unblocking rate: calculated from τ and Fss by Eq. 3, mean ± SEM; for k b(0 mV), blocking rate: calculated from τ and Fss by Eq. 2, mean ± SEM
Procedure, shortened: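 CHO cells stably expressing the channel alpha subunit, recorded 24 h after subculture; whole-cell patch clamp at 22–25°C. Pipette carries 1 mM test peptide, and recording starts about 20 min after break-in. LqTx-modified currents are elicited by steps from −80 mV to 0 mV. Decay is fit to a single exponential, with Fss = B/(A+B). kb and ku come from τ and Fss.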

[2] = test system: alpha subunit of type IIA sodium channels; test: Use-dependent block, conditioning pulse protocol; type: cell-based, rat; details: for use-dependent block, conditioning pulse protocol (in words): Fig. 5 and 6; for use-dependent block at 200 mV: wild-type channels, conditioning pulses to 200 mV
sodium channels = details: ref Eaholtz et al., cited from earlier work
[3] = test system: alpha subunit of type IIA sodium channels; test: Recovery from fast block, two-pulse voltage protocol; type: cell-based, rat; details: for time constant of recovery from fast block at −80 mV: interpulse −80 mV, mean ± SEM, n = 5
Procedure, shortened: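 CHO cells stably expressing the channel alpha subunit, under whole-cell clamp at 22–25°C with 1 mM test peptide in the pipette; channels LqTx-modified. Two 0-mV test pulses give the ratio I2/I1. The protocol is repeated 20× with the interpulse interval increased by Δt each time. Interpulse voltage is −80, −100, −120 or −140 mV. Recovery versus interval is fit to a single exponential for the time constant.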

[4] = 1 mM peptide, channels not modified by LqTx

## KIFMT-NH2
[1]
  fast block of LqTx-modified sodium channels (in words): rapidly blocked LqTx-modified sodium currents
  k u(0 mV), unblocking rate: 386 ± 81 s⁻¹
[2]; [4]
  use-dependent block, conditioning pulse protocol (in words): much less effective than ac-KIFMK-NH2

## KIFM-NH2
[1]
  fraction of extrapolated peak sodium current unblocked at steady state: 42%
  k b(0 mV), blocking rate: 1751 ± 163 s⁻¹
  k u(0 mV), unblocking rate: 1283 ± 149 s⁻¹
[2]; [4]
  use-dependent block, conditioning pulse protocol (in words): substantial use-dependent block

## FM-NH2
[2]; [4]
  use-dependent block, conditioning pulse protocol (in words): not effective in use-dependent block

## ac-KIQMK-NH2
Sodium channels; 1994
  fast block of sodium channels (in words): did not produce fast block
  use-dependent block (in words): ineffective in use-dependent block
[2]; [4]
  use-dependent block, conditioning pulse protocol (in words): did not produce significant block

## ac-RIFMR-NH2
[1]
  fast block of LqTx-modified sodium channels (in words): rapidly blocked LqTx-modified sodium currents
  k u(0 mV), unblocking rate: 222 ± 33 s⁻¹
[2]; [4]
  use-dependent block, conditioning pulse protocol (in words): significantly more potent than ac-KIFMK-NH2

## ac-KAFAK-NH2
Sodium channels; 1994
  fast block of sodium channels (in words): did not produce fast block
[2]; [4]
  use-dependent block, conditioning pulse protocol (in words): less effective
[2]; 1 mM peptide
  use-dependent block at 200 mV: > 60%

## cyclic KIFMK (head to tail)
[1]
  fast block of LqTx-modified sodium channels (in words): did not exhibit significant fast block
[2]; [4]
  use-dependent block, conditioning pulse protocol (in words): nearly as potent in use-dependent block as ac-KIFMK-NH2
[2]; 1 mM peptide
  use-dependent block at 200 mV: ~100%

## ac-DIFMT-NH2
[1]
  fast block of LqTx-modified sodium channels (in words): did not produce significant fast block
[2]; [4]
  use-dependent block, conditioning pulse protocol (in words): no effect at all

## NC(=O)[C@@H](N)Cc1ccccc1 [F-NH2, phenylalanine-amide]
[2]; [4]
  use-dependent block, conditioning pulse protocol (in words): not effective in use-dependent block

## Ac-KIFMTK-NH2
[1]
  k b(0 mV), blocking rate: 2881 ± 263 s⁻¹
  k u(0 mV), unblocking rate: 731 ± 8 s⁻¹
[2]; [4]
  use-dependent block, conditioning pulse protocol (in words): poor use-dependent blocker

## DIFMK-NH2
[2]; [4]
  use-dependent block, conditioning pulse protocol (in words): much less effective than ac-KIFMK-NH2

## ac-KIFMK-NH2
[1]
  fraction of extrapolated peak sodium current unblocked at steady state: 21%
  k u(0 mV), unblocking rate: 587 ± 40 s⁻¹
Sodium channels; voltage dependence of fast block, 1998
  δ value of fast block: 0.3
[2]; 1 mM peptide, 100 nM LqTx, n = 6, mean ± SEM, SEM
  fractional current (I12/I1) after 10 conditioning pulses to 200 mV, LqTx-modified channels: 0.03 ± 0.02
[2]; 1.0 mM peptide, 200-mV conditioning pulses
  use-dependent block in the absence or presence of LqTx: > 95%
[2]; 1 mM peptide, channels not modified by LqTx, Fig. 5 A
  conditioning voltage of half-maximal use-dependent block: +125 mV
[2]; 1.5 mM peptide, three cells, unmodified channels
  use-dependent block with conditioning pulses more positive than 150 mV: ~100%
[2]; mean zδ divided by two (two positive charges)
  δ of use-dependent block: 0.5
[2]; −80 mV
  time for half-maximal recovery from use-dependent block: more than 90 s
[3]; 1 mM peptide, LqTx-modified channels
  time constant of recovery from fast block at −80 mV: 0.9 ms
[3]; 1 mM peptide, LqTx-modified channels, SEM
  time constant of recovery from fast block at −80 mV: 0.9 ± 0.3 ms
[3]; 1 mM peptide, LqTx-modified channels, interpulse −100 mV, n = 6
  time constant of recovery from fast block at −100 mV: 0.6 ± 0.1 ms
[3]; 1 mM peptide, LqTx-modified channels, interpulse −120 mV, n = 6
  time constant of recovery from fast block at −120 mV: 0.4 ± 0.1 ms
[3]; 1 mM peptide, LqTx-modified channels, interpulse −140 mV, n = 4
  time constant of recovery from fast block at −140 mV: 0.3 ± 0.1 ms
[3]; −80 mV
  time at which recovery from fast block was half complete: 0.9 ms

Source: PMC2223369 (The Journal of General Physiology, 1999)
